Laboratory results: ChEMBL document CHEMBL1132312, “Conformationally constrained butyrophenones with mixed dopaminergic (D(2)) and serotoninergic (5-HT(2A), 5-HT(2C)) affinities: synthesis, pharmacology, 3D-QSAR, and molecular modeling of (aminoalkyl)benzo- and -thienocycloalkanones as putative atypical antipsychotics” (J Med Chem, 1999)

How the values were obtained:
[1] = molecular target: T1, 5-hydroxytryptamine receptor 2A (Rattus norvegicus, UniProt P14842); assay: In vitro ability to displace [3H]ketanserin binding from 5-hydroxytryptamine 2A receptor in rat membrane.
D(1A) dopamine receptor [2] = molecular target: T2, D(1A) dopamine receptor (Rattus norvegicus, UniProt P18901); assay: In vitro ability to displace [3H]SCH-23390 binding from Dopamine 1 (D1) receptor in rat striatal membrane.; format: cell membranes
[3] = pA2 value was evaluated by measuring the inhibition of the 5-HT-induced contraction of rat aorta.; format: functional, tissue-based
Outline: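 Thoracic aorta rings, denuded, from male 250-350-g Sprague-Dawley rats. Isometric force recorded after 60 min equilibration under 2 g load, then sensitized with 10 µM 5-HT for 8 min.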

Mus musculus [4] = assay: In vivo Antipsychotic activity was quantified by induction of catalepsy in mice; format: functional
Outline: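 Male CD1 mice, 27 ± 3 g, 6-12 per group, tested 30 min after dosing. Forepaws placed on one horizontal wire, hindpaws on another 6 cm away and 2 cm lower. Holding the posture for more than 30 s scored as catalepsy. ED50 by Litchfield-Wilcoxon.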

D(1A) dopamine receptor [5] = molecular target: T2, D(1A) dopamine receptor; assay: In vitro ability to displace [3H]SCH-23390 binding from Dopamine receptor D1 in rat striatal membrane.; format: cell membranes
Outline: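 Striatal membranes from male Sprague-Dawley rats, washed in Tris-HCl with 5 mM EDTA. Resuspended at 1.00 mg wet weight/750 µL in 50 mM Tris-HCl pH 7.4 with 120 mM NaCl, 5 mM KCl, 2 mM CaCl2 and 1 mM MgCl2. [3H]SCH23390 competition in duplicate, 15 min at 37 °C, filtered. Nonspecific binding defined with 1 µM final SCH23390. Ki = IC50/(1 + D/Kd).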

Mus musculus [6] = assay: In vivo Antipsychotic activity was quantified by inhibition of apomorphine-induced climbing(CL 95%) by mice; format: functional
Outline: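 Male CD1 mice given test drug or vehicle, then 2 mg/kg apomorphine 30 min later. Housed singly in wire cylinders; 6 per dose, 12 controls. Climbing scored 0-2 every 10 min over 30 min. Scores at 20 and 30 min summed and averaged per group. ED50 from nonlinear curve fitting.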

[7] = molecular target: T1, 5-hydroxytryptamine receptor 2A; assay: Compound was tested in vitro for its binding affinity towards 5-hydroxytryptamine 2A receptor from rat frontal cortex using [3H]-ketanserin as radioligand; format: tissue-based
Outline: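 Frontal cortex from male 200-250-g Sprague-Dawley rats, homogenized in 0.32 M sucrose, then washed. Pellet incubated 15 min at 37 °C to strip endogenous 5-HT. Assay buffer Tris-HCl pH 8.07 with 4 mM CaCl2 and 0.1% ascorbic acid. [3H]ketanserin competition run in triplicate, 30 min at 37 °C, with GF/C filtration. Nonspecific binding defined with methysergide. Ki = IC50/(1 + D/Kd), with Kd taken from saturation binding.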

T2 sequence (P18901 whole entry): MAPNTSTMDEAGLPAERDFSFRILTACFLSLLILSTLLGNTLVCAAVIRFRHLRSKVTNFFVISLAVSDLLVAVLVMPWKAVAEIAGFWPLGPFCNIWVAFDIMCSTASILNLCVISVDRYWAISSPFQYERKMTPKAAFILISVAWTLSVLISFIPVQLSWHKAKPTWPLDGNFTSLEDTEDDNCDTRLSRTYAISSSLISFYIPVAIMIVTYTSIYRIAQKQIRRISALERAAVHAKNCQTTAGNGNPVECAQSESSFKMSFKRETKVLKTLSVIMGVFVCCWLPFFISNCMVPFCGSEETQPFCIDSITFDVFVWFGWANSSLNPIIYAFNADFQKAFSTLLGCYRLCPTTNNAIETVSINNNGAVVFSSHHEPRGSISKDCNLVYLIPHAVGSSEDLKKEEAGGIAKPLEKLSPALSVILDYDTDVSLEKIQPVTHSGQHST
T1 sequence (P14842 whole entry): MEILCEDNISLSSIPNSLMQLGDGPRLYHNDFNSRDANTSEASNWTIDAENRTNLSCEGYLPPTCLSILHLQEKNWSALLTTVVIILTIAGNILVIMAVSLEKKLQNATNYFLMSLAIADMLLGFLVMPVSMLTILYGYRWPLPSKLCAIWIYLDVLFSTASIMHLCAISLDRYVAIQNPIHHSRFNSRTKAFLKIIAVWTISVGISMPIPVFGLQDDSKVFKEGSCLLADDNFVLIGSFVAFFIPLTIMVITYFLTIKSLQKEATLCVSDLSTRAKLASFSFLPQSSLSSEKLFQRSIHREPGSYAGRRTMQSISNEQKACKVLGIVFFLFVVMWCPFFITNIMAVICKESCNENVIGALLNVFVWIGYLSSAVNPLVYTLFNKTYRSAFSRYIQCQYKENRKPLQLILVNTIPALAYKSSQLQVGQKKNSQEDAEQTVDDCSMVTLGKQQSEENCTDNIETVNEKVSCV

Ki [1]	Ki (D(1A) dopamine receptor [2])	Ki (D(1A) dopamine receptor [5])	Ki [7]	SMILES	pA2 [3]	ED50 (Mus musculus [4])	ED50 (Mus musculus [6])
72.4 nM	1350 nM			O=C(CCCN1CCN(CCC2CCc3ccccc3C2=O)CC1)c1ccc(F)cc1 (stereo unspecified)	7.35		
891 nM		3720 nM		COc1ccccc1N1CCN(CC2CC(=O)c3ccccc32)CC1.Cl (stereo unspecified)	6.21	> 8 mg/kg	> 8 mg/kg
57.5 nM	427 nM			Cl.O=C1CC(CN2CCC(C(=O)c3ccc(F)cc3)CC2)Cc2sccc21 (stereo unspecified)	7.82	> 16 mg/kg	1.25 mg/kg
107 nM	1350 nM			Cl.O=C(CCCN1CCN(CC2CC(=O)c3ccsc3C2)CC1)c1ccc(F)cc1 (stereo unspecified)	7.79	> 2 mg/kg	> 8 mg/kg
17.8 nM				O=C(CCCN1CCN(CC2CC(=O)c3ccccc3C2)CC1)c1ccc(F)cc1 (stereo unspecified)	7.27		
13.2 nM				O=C(c1ccc(F)cc1)C1CCN(CCC2CCCc3ccccc3C2=O)CC1 (stereo unspecified)	6.75		
				CN1CCN(C2=Nc3cc(Cl)ccc3Nc3ccccc32)CC1 [CLOZAPINE]		> 50 mg/kg	2.21 mg/kg
1.45 nM		1380 nM		Cl.O=C(c1ccc(F)cc1)C1CCN(CCC2CCc3sccc3C2=O)CC1 (stereo unspecified)	9.02	> 4 mg/kg	2.03 mg/kg
				O=C(c1ccc(F)cc1)C1CCN(CCC2Cc3ccccc3C2=O)CC1 (stereo unspecified)	8.12		
				O=C(CCCN1CCC(O)(c2ccc(Cl)cc2)CC1)c1ccc(F)cc1 [HALOPERIDOL]		0.67 mg/kg	0.14 mg/kg
40.7 nM		1480 nM		COc1ccccc1N1CCN(CCC2CCc3ccccc3C2=O)CC1 (stereo unspecified)	6.72		
45.7 nM		7080 nM		Cl.O=C(CCCN1CCN(CC2CC(=O)c3ccccc32)CC1)c1ccc(F)cc1 (stereo unspecified)	7.2	> 8 mg/kg	> 8 mg/kg
42.7 nM		324 nM		O=C(CCCN1CCN(CCC2Cc3sccc3C2=O)CC1)c1ccc(F)cc1 (stereo unspecified)	7.63	> 15 mg/kg	3.34 mg/kg
513 nM				COc1ccccc1N1CCN(CC2CC(=O)c3ccccc3C2)CC1 (stereo unspecified)	6.48		
				Cc1nc2n(c(=O)c1CCN1CCC(c3noc4cc(F)ccc34)CC1)CCCC2 [RISPERIDONE]		> 2 mg/kg	0.09 mg/kg
26.3 nM		1550 nM		Cl.O=C1CC(CN2CCC(C(=O)c3ccc(F)cc3)CC2)c2ccccc21 (stereo unspecified)	8.13	> 4 mg/kg	> 7 mg/kg
7.08 nM		2510 nM		O=C(O)C(=O)O.O=C(c1ccc(F)cc1)C1CCN(CCC2Cc3sccc3C2=O)CC1 (stereo unspecified)	8.92	> 16 mg/kg	65 mg/kg
				O=C1CC(CN2CCC(C(=O)c3ccc(F)cc3)CC2)Cc2ccccc21 (stereo unspecified)	7.86		
11.2 nM	562 nM			Cl.O=C(c1ccc(F)cc1)C1CCN(CCC2CCc3ccsc3C2=O)CC1 (stereo unspecified)		> 4 mg/kg	1.98 mg/kg
	3090 nM		288 nM	Cl.O=C(CCCN1CCN(CCC2CCc3sccc3C2=O)CC1)c1ccc(F)cc1 (stereo unspecified)	6.83	> 15 mg/kg	> 15 mg/kg
123 nM	1320 nM			O=C(CCCN1CCN(CCC2Cc3ccccc3C2=O)CC1)c1ccc(F)cc1 (stereo unspecified)	7.3		
4.68 nM	129 nM			Cl.O=C1CC(CN2CCC(c3noc4cc(F)ccc34)CC2)Cc2sccc21 (stereo unspecified)	9.13	> 8 mg/kg	1.46 mg/kg
1510 nM	> 10000 nM			COc1ccccc1N1CCN(CC2CC(=O)c3ccsc3C2)CC1.Cl (stereo unspecified)	5.9	> 8 mg/kg	> 8 mg/kg
	295 nM		2.75 nM	Cl.O=C1c2ccsc2CCC1CCN1CCC(c2noc3cc(F)ccc23)CC1 (stereo unspecified)	9.87	> 2 mg/kg	0.79 mg/kg
145 nM	5370 nM			COc1ccccc1N1CCN(CCC2CCc3sccc3C2=O)CC1.Cl (stereo unspecified)	6.95	> 8 mg/kg	> 8 mg/kg
6.76 nM	135 nM			Cl.O=C1c2sccc2CCC1CCN1CCC(c2noc3cc(F)ccc23)CC1 (stereo unspecified)		> 2 mg/kg	0.5 mg/kg
				O=C(c1ccc(F)cc1)C1CCN(CCC2CCc3ccccc3C2=O)CC1 (stereo unspecified)	7.47		
1.74 nM		126 nM		Cl.O=C1c2ccsc2CC1CCN1CCC(c2noc3cc(F)ccc23)CC1 (stereo unspecified)		> 20 mg/kg	0.47 mg/kg
